Data set [1] in a line: Antitumor activity against human K562/A02 cells xenografted in nude mouse assessed as tumor weight at 2 mg/kg. Type of data set: functional. The method in brief: (§1)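 SCID nude mice received subcutaneous axillary inoculation of log-phase K562/A02 cells at 1 × 10⁷/ml. The cells were maintained in RPMI 1640 with 10% FCS and ADM 1 µg/ml final. When tumors reached a mean diameter of 0.4–0.6 cm, mice were randomized into groups of ten. Drug was given IV three times weekly, alongside adriamycin; vehicle controls were included. Endpoint was tumor weight. Inhibition ratio was calculated relative to the ADM-alone group.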

Data set [2] addresses T1, ATP-dependent translocase ABCB1 (Rattus norvegicus, UniProt P43245). The data set can be described thus: Inhibition of Pgp-mediated multidrug resistance activity in rat RBMEC cells assessed as Rh123 accumulation at 10 umol/L after 90 mins. Conditions: 1.5 h, 10 µM. Type of data set: cell-based. A digest of the protocol: (§2)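 Primary rat brain microvascular endothelial cells were grown in DF with 20% FCS to a 90% confluent monolayer. They were preincubated 30 min in serum-free DF. Compound (1, 3, 10 µM final) and Rh123 5 µM final were then added for 90 min, with cells collected at different times. Washed cells were lysed with Triton X-100 and fluorescence read at 488/535 nm. Values were normalized to Coomassie protein. Duplicate, ≥3 experiments.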

Data set [3] deals with T2, P-gp (ABCB1) (Homo sapiens, UniProt P08183). The data set can be described thus: Inhibition of Pgp-mediated multidrug resistance activity in human MCF7/ADM cells assessed as Rh123 accumulation at 1 umol/L after 30 mins. Type of data set: cell-based. Conditions: probe Rh123. The method in brief:
(§3)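 MCF-7/ADM cells were maintained with ADM 1 µM and seeded at 4 × 10⁴/ml. They were preincubated 30 min in serum-free RPMI 1640, then given compound (1, 3, 10 µM final) for 30 min. Rh123 10 µM final was added for a further 60 min at 37 °C. After PBS washes and Triton X-100 lysis, intracellular fluorescence was read at ex 488/em 535 nm. Triplicate. Inhibitory ratio = (treated − control)/control × 100, background-corrected.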

The target in data set [4] is T1, ATP-dependent translocase ABCB1. Nature of the data set: Inhibition of Pgp-mediated multidrug resistance activity in rat RBMEC cells assessed as Rh123 accumulation at 3 umol/L after 90 mins. Conditions: 1.5 h, 3 µM. Type of data set: cell-based. A digest of the protocol:
as §2

The nature of data set [5]: Antitumor activity against human K562/A02 cells xenografted in nude mouse at 8 mg/kg. Type of data set: functional. A digest of the protocol:
as §1

The next data set concerns K562/A02. The data set can be described thus: Decrease in membrane lipid fluidity in human K562/A02 cells at 10 umol/L. Type of data set: functional, cell-based. A digest of the protocol: (§4)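 K562 and K562/A02 cells were grown in RPMI 1640 with 10% FCS and seeded at 1 × 10⁵/ml. They were exposed to 1, 3 or 10 µM compound (final) for 24 h, then washed and labelled with 2 µM DPH for 30 min. After washing, cells were held 10 min at 25 °C. Fluorescence polarization P was read at ex 357.6/em 428.7 nm, with P inversely related to membrane fluidity. Duplicate, ≥3 experiments.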

In data set [6] the test system is Rattus norvegicus. Nature of the data set: Toxicity in Sprague-Dawley rat assessed as ventricular sustained tachycardia by measuring aconitine nitrate level at 2 mg.kg, iv by […]. Type of data set: organism-based, Cardiac ventricle. Conditions: in vivo. A digest of the protocol: (§5)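 SD rats were anesthetized with urethane 1.2 g/kg ip, and compound in normal saline was given via the femoral vein. Two minutes later, aconitine nitrate was infused IV at constant rate by peristaltic pump. The aconitine dose at onset of premature beats, sustained tachycardia or fibrillation was determined by […]. n = 3.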

The target in data set [7] is T1, ATP-dependent translocase ABCB1. Nature of the data set: Inhibition of Pgp-mediated multidrug resistance activity in rat RBMEC cells assessed as Rh123 accumulation at 1 umol/L after 90 mins. Conditions: 1.5 h, 1 µM. Type of data set: cell-based. The method in brief: as §2
Data set [8] is described as follows: Antitumor activity against human K562/A02 cells xenografted in nude mouse at 2 mg/kg. Type of data set: functional. A digest of the protocol: as §1
The target in data set [9] is T2, P-gp (ABCB1). Nature of the data set: Inhibition of Pgp-mediated multidrug resistance activity in human MCF7/ADM cells assessed as Rh123 accumulation at 10 umol/L after 30 mins. Type of data set: cell-based. Conditions: probe Rh123. A digest of the protocol:
as §3

Data set [10] deals with Rattus norvegicus. Nature of the data set: Toxicity in Sprague-Dawley rat assessed as ventricular fibrillation by measuring aconitine nitrate level at 2 mg.kg, iv by […]. Type of data set: organism-based, Cardiac ventricle. Conditions: in vivo. The method in brief:
as §5

Data set [11] relates to Rattus norvegicus. Nature of the data set: Toxicity in Sprague-Dawley rat assessed as ventricular permeature beat by measuring aconitine nitrate level at 2 mg.kg, iv by […]. Type of data set: organism-based, Cardiac ventricle. Conditions: in vivo.
For a further data set, the system named is K562. The data set can be described thus: Effect on membrane lipid fluidity in human K562 cells. Type of data set: functional, cell-based. A digest of the protocol:
as §4

Another data set has as its system Aorta. The data set can be described thus: Toxicity in Sprague-Dawley rat aorta assessed as vascular contractile activity. Type of data set: tissue-based. To be noted: in vitro. A digest of the protocol:
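Aortic rings came from SD rats (250–350 g) and were kept at 37 °C under 95% O₂/5% CO₂. Isometric tension was recorded. After 60 min equilibration, rings were contracted with 20 or 80 mM KCl. Drug was then added in increasing concentrations until maximal relaxation. Relaxation was expressed as % of the KCl contraction.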

The target in data set [12] is T2, P-gp (ABCB1). The data set can be described thus: Inhibition of Pgp-mediated multidrug resistance activity in human MCF7/ADM cells assessed as Rh123 accumulation at 3 umol/L after 30 mins. Type of data set: cell-based. Conditions: probe Rh123. A digest of the protocol: as §3

The source made the active and inactive calls. The calls are words filed in the database; no cut-off is given here.

T2 sequence (P08183 whole entry): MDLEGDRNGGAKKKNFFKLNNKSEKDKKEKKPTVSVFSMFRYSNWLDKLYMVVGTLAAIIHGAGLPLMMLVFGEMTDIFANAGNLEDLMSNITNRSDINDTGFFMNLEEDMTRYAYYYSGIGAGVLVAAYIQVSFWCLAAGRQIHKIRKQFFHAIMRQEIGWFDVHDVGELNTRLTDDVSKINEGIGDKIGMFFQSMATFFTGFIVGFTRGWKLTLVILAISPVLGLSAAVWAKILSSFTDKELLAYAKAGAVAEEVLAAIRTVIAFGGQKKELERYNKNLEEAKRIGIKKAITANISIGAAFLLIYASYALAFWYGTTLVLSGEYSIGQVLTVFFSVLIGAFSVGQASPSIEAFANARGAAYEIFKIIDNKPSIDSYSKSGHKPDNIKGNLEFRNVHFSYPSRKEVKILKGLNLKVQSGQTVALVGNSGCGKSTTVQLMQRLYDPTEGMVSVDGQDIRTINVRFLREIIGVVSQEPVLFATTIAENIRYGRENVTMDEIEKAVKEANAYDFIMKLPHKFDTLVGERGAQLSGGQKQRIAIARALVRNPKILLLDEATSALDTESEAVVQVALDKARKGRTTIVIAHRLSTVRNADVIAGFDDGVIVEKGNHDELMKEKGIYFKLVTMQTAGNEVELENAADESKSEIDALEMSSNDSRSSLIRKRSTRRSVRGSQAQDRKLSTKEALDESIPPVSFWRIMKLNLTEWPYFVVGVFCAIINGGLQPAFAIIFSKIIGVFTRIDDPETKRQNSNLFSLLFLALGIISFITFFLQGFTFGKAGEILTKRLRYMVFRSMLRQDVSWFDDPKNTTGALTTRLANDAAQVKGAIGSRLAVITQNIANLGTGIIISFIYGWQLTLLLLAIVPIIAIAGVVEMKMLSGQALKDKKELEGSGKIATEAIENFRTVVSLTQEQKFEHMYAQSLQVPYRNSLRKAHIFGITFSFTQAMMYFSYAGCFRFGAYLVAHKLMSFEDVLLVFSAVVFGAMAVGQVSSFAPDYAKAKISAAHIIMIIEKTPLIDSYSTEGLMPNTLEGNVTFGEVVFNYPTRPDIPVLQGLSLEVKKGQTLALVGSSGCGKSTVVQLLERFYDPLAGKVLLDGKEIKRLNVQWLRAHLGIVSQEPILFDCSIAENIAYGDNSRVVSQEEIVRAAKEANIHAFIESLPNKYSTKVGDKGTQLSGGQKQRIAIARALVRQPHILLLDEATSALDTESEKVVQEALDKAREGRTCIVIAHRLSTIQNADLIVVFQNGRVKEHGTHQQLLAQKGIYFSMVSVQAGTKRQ
T1 sequence (P43245 whole entry): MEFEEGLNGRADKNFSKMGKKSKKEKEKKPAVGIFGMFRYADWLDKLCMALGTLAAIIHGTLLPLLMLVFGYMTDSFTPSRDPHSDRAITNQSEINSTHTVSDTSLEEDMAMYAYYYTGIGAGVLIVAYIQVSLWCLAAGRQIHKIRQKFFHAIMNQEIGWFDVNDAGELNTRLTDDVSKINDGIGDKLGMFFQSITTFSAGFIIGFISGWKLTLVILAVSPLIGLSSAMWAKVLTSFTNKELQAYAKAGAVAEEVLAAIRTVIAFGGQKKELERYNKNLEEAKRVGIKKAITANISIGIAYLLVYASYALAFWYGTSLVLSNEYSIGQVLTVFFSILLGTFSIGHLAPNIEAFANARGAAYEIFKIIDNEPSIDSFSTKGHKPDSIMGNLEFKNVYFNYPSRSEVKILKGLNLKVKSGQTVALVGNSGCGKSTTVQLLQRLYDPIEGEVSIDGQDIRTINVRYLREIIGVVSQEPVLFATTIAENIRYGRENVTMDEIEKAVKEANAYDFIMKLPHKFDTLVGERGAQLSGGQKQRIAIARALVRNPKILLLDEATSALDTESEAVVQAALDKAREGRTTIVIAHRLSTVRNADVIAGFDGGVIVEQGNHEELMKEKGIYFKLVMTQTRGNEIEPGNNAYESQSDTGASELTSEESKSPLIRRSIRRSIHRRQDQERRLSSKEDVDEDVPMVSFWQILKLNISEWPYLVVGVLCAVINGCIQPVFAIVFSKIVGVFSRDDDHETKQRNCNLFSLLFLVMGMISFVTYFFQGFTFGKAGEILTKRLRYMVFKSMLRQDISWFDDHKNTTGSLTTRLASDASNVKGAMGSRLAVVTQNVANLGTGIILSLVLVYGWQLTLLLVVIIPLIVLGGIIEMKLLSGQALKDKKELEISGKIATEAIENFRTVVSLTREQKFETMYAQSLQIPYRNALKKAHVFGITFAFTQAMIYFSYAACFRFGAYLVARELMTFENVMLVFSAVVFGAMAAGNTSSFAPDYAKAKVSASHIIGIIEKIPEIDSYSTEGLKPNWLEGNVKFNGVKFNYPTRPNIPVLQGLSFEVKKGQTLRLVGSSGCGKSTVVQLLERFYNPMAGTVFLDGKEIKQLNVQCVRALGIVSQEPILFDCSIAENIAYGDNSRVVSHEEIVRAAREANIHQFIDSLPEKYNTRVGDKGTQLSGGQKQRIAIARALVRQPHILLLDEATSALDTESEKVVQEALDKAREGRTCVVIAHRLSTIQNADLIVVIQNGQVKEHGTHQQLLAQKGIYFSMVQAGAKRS

Consider `COc1cccc2c1C(=O)c1c(O)c3c(c(O)c1C2=O)C[C@@](O)(C(=O)CO)C[C@@H]3O[C@H]1C[C@H](N)[C@H](O)[C@H](C)O1` [DOXORUBICIN], for which, in data set [1], the Activity was found to be 2.17 g.

Turning to `CCCCCCCCN/C(=N/C#N)N1CCc2cc(OC)c(OC)cc2C1Cc1ccc(OC)c(OC)c1` (stereo unspecified), the Activity result in data set [2] is “Active”; in data set [4] it was “Active”; in the data set with Rattus norvegicus [6], 26.7 µg/kg; in [7], “Active”; in the data set on Rattus norvegicus [10], 31.5 µg/kg; in the data set on Rattus norvegicus [11], 22.4 µg/kg. Also, in the data set with Aorta, the Activity entry is recorded as “Not Active”. For the same molecule, the inhibition at 0.5 h, 1 µM at P-gp (ABCB1) [3] worked out at 35.2%. Further, the inhibition in vivo at 8 mg/kg in [5] is -59.5%. For the same molecule, in the data set on K562/A02, the result was Active. The inhibition in vivo at 2 mg/kg in [8] was -62.2%. Further, the inhibition at 0.5 h, 10 µM on P-gp (ABCB1) [9] was 69.3%. Further, the result with K562 was inactive. Further, the inhibition at 0.5 h, 3 µM at P-gp (ABCB1) [12] amounted to 60.5%.

In the case of `COc1ccc(CCN(C)CCCC(C#N)(c2ccc(OC)c(OC)c2)C(C)C)cc1OC` (stereo unspecified) [VERAPAMIL], the Activity result is “Active” in [2], 44 µg/kg in the data set on Rattus norvegicus [6] and 55 µg/kg in the data set on Rattus norvegicus [10]. Also, the inhibition in vivo at 8 mg/kg in [5] was -66.4%. The inhibition at 0.5 h, 10 µM on P-gp (ABCB1) [9] turned out to be 98.7%. Moreover, the outcome in the data set on K562 was inactive.

The values are drawn from ChEMBL document CHEMBL1145581, “Design and synthesis of tetrahydroisoquinoline derivatives as potential multidrug resistance reversal agents in cancer” (Bioorg Med Chem Lett, 2008).
